Ends that are not written are not given here. Oregon Green 488 = Oregon Green 488 fluorophore

For one test, the system named is PICK1 PDZ domain. Conditions: in words, ref [39], cited from earlier work.
Test [1] concerns PKCα. As to the kind of experiment: In vitro phosphorylation by PKCα. Particulars: in words. The test is classed as biochemical. In outline: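 About 3 μg of purified untagged PICK1 variant was mixed with reaction buffer (Tris pH 7.5, MgCl2, CaCl2), PKC lipid activator, 10 ng PKCα and 2 μCi [γ-32P]ATP, then incubated 30 min at 30 °C. Reactions were stopped on ice with SDS loading buffer and run on SDS-PAGE. 32P and Coomassie bands were quantified, and the phosphorylation/protein density ratio was expressed relative to WT (100%). Mean ± SE, 3–5 experiments.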

The subject of test [2] is PKCα. As to the kind of experiment: In vitro phosphorylation by PKCα after preincubation with lipid vesicles. The test is classed as biochemical. Particulars: with vs without vesicles. In a few lines:
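Purified untagged PICK1 (~3 μg) was preincubated 30 min on ice with 3 μg Folch fraction type I vesicles extruded to 100 nm, or without vesicles. It was then phosphorylated with 10 ng PKCα, PKC lipid activator, Mg2+/Ca2+ Tris reaction buffer (pH 7.5) and 2 μCi [γ-32P]ATP for 30 min at 30 °C. Read-out was 32P band density over Coomassie protein density.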

The target of test [3] is T1, PICK1 S77D, rat (phosphomimic) (rat, UniProt Q9EP80 1-416, S77D). As to the kind of experiment: fluorescence polarisation.
For test [4], the target named is T2, PICK1 S77A, rat (rat, UniProt Q9EP80 1-416, S77A). As to the kind of experiment: fluorescence polarisation.
For test [5], the target named is T3, PICK1 WT (protein interacting with C-kinase 1), rat (rat, UniProt Q9EP80 1-416). As to the kind of experiment: fluorescence polarisation.
The target in test [6] is T1, PICK1 S77D, rat (phosphomimic). As to the kind of experiment: fluorescence polarisation. The source holds these as a separate data set. On the technique in general: Polarisation of emitted light reports the rotation of a fluorescent probe.
In test [7] the target is T2, PICK1 S77A, rat. As to the kind of experiment: fluorescence polarisation. The source holds these as a separate data set.
The target of test [8] is T3, PICK1 WT (protein interacting with …). As to the kind of experiment: fluorescence polarisation. This is another data set of the same source.

T3 sequence (Q9EP80 whole entry): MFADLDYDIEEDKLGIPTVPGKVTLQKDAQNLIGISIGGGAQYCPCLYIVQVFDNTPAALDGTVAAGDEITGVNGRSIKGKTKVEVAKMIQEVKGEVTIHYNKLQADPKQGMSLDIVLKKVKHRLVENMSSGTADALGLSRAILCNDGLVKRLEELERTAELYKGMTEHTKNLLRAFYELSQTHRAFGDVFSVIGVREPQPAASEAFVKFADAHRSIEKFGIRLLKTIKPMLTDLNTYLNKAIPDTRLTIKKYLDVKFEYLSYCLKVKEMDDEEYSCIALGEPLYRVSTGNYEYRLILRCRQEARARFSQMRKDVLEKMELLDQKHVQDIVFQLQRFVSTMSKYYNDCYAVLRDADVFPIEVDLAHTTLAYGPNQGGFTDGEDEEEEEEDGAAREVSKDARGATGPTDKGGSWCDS
T1 sequence (Q9EP80 whole entry S77D): as the sequence (Q9EP80 whole entry) above, with S77D counted along it
T2 sequence (Q9EP80 whole entry S77A): as the sequence (Q9EP80 whole entry) above, with S77A counted along it

For the molecule EVRQFTLRHWLKD [DAT C13 V to D], the “interaction with the PICK1 PDZ domain” value in the test on PICK1 PDZ domain (last residue changed to aspartate) was “disrupts the interaction with the PICK1 PDZ domain”.
On to “OrG DAT C13: DAT C13 with an additional N-terminal cysteine residue coupled to the fluorophore Oregon Green 488 (C(Oregon Green 488)EVRQFTLRHWLKV)”, for which, in the test with PICK1 PDZ domain, the “affinity for the PICK1 PDZ domain” value was “highest affinity reported for the PICK1 PDZ domain”.
Regarding “PICK1 A87L: PICK1 mutant (A87L) that cannot accommodate a peptide in the PDZ binding pocket”, the “PKCα phosphorylation compared with PICK1 WT” value in the test on PKCα [1] (n=3-5) is listed as “phosphorylated to the same level as WT”.
With “PICK1 WT: purified rat PICK1, cleaved from GST with thrombin”, the “fold increase in phosphorylation on addition of lipid vesicles” value with PKCα [2] is listed as “approximately 10 fold”. Moreover, the “PKCα in vitro phosphorylation” value with PKCα [1] (SDS-PAGE, 32P autoradiography, n=3) is on record as “PICK1 is a substrate for PKCα”.
As for EVRQFTLRHWLKV [DAT C13 (13 C-terminal residues of the human dopamine transporter)], the Ki is 1.1 µM in [3]; 1.5 µM in the test with PICK1 S77A, rat [4]; 1.05 µM in [5].
For NPQFVHPILQSAV [PKCα C13 (13 C-terminal residues of human protein kinase Cα)] the same measures were 29 µM, 28 µM and 49 µM.
For the molecule C(Oregon Green 488)EVRQFTLRHWLKV [OrG DAT C13 (DAT C13 with an additional N-terminal cysteine coupled to Oregon Green 488)], the binding result was “binds” in test [6]; “binds” with PICK1 S77A, rat [7]; “binds” in [8].
With EGYNVYGIESVKI [GluA2 C13 (13 C-terminal residues of human GluA2)], the Ki in test [3] is 8.8 µM; with PICK1 S77A, rat [4], 9.8 µM; in test [5], 7.6 µM.

By Ki is commonly meant a measure of affinity in units of concentration, obtained from inhibition or displacement.

Values taken from paper PMC3312318 (Biochemistry, 2012).
